Published values gathered from unrelated publications.
Protocols differ between the studies behind these lines.
Target: Leukocyte tyrosine kinase receptor (LTK, Homo sapiens, UniProt P29376)

Cc1ccc(C(=O)Nc2ccc(CN3CCN(C)CC3)c(C(F)(F)F)c2)cc1C#Cc1cnc2cccnn12  remaining signal (cell-free assay; 23.5 nM): 82%
Cc1sc(C(=O)NC2COC2)cc1-n1cc(NC(=O)Nc2c(F)cccc2Cl)cn1  remaining activity (enzyme activity; inhibitor; 10 µM): 114%
Cc1ccc(C(=O)NCc2ccsc2)cc1C#Cc1cn(C(C)C)c2ncnc(N)c12  activity vs control (enzyme activity; inhibitor; 1 µM): 95%
CC/C(=N\NC(=O)NCc1cccc(O)c1)c1ccc(O)c(C)c1O  inhibition (enzyme activity; inhibitor; 0.1 µM): -1.4%
O=C(Nc1cnn(-c2csc(C(=O)NC3COC3)c2)c1)Nc1c(F)cccc1Cl  remaining activity (enzyme activity; inhibitor; 5 µM): 92.2%
COCCOc1nc(-c2ccc(Cl)nc2)nc2c1CN(C(=O)c1ncn3ccccc13)CC2  remaining binding (cell-free assay; competition with immobilised ligand; 0.1 µM): 100%
COc1cc(Cl)c(C(=O)N[C@@H](CN[C@H]2CC[C@@H](N)CC2)Cc2ccc(C#N)cc2)cc1-c1ccc(CN[C@H](C)c2ccc(C)cc2)o1  remaining activity (enzyme activity; inhibitor; 1 µM): 94%
COc1cc2nccc(Oc3ccc(NC(=O)c4c5n(n(-c6ccc(F)cc6)c4=O)CCCC5)cc3)c2cc1OC  inhibition (enzyme activity; inhibitor; 0.1 µM): -10%
COc1cc2ncnc(Nc3ccc(Oc4ccccc4)cc3C)c2cc1OC  inhibition (enzyme activity; inhibitor; 1 µM): -5%
CC(C)(O)[C@H]1CC[C@H](Nc2ccc3ncc(-c4cccc(C(F)(F)F)c4)n3n2)CC1  remaining activity (enzyme activity; inhibitor; 1 µM): 70.5%
Cc1cc(NC(=O)c2cccc3cc(-c4cccc5[nH]nc(N)c45)ccc23)ccc1F  activity vs control (enzyme activity; inhibitor; 0.1 µM): 96%
COc1cc2ncnc(Nc3ccc(Oc4ccccc4)c(C)c3C)c2cc1OC  inhibition (enzyme activity; inhibitor; 1 µM): -2%
O=C(Nc1cnc(Oc2ccc(F)cc2)nc1)N1CCc2ncccc2[C@@H]1c1ccc(F)cc1  remaining binding (cell-free assay; competition with immobilised ligand; 1 µM): 93%
CCCS(=O)(=O)Nc1ccc(F)c(C(=O)c2c[nH]c3ncc(-c4ccc(Cl)cc4)cc23)c1F  inhibition (enzyme activity; inhibitor; 1 µM): < 10%
Cc1ccc(NC(=O)c2ccc(C)c(C(F)(F)F)c2)cc1C#Cc1nn(C2CCC(O)CC2)c2ncnc(N)c12 (stereo not shown)  remaining signal (cell-free assay; 10 µM): 73%
Cc1noc([C@H]2C[C@@H](c3ccc(C(F)(F)F)cc3)CN(C(=O)N3CCS(=O)(=O)C3)C2)n1  remaining binding (cell-free assay; competition with immobilised ligand; 1 µM): 100%
Nc1ncnc2occ(-c3ccc(NC(=O)Nc4cc(C(F)(F)F)ccc4F)cc3)c12  remaining activity (enzyme activity; inhibitor; 20 µM): 1.6%
O=C(O)[C@H]1[C@H](Cn2nnc3ccccc3c2=O)CC[C@@H]1C(=O)c1ccc(OCCC2CCOCC2)cc1  remaining binding (cell-free assay; competition with immobilised ligand; 1 µM): 100%
Cc1cnc(NC2CCOCC2)nc1-n1cnc(C(=O)NC(CN)c2cc(F)cc(Cl)c2)c1 (stereo not shown)  remaining activity (enzyme activity; inhibitor; radiometric; 1 µM): 103%
